Columns and labels:
Assay type in all cases: functional
[1] = tested on: Escherichia coli; assay: Antibacterial activity against Escherichia coli ATCC 25922 after overnight incubation
Summary of the method: (§1)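 Broth microdilution per NCCLS: 200 µL of the α-methoxylated fatty acid in Mueller-Hinton broth, inoculated with 10⁵ CFU, incubated overnight at 37 °C. MIC taken as the highest dilution inhibiting growth, compared with an uninoculated chemical-control well. At least three separate experiments, each in duplicate.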

[2] = tested on: Pseudomonas aeruginosa; assay: Antibacterial activity against Pseudomonas aeruginosa ATCC 27853 after overnight incubation; summary of the method: as §1
[3] = tested on: Enterococcus faecalis; assay: Antibacterial activity against Streptococcus faecalis group D ATCC 29212 after overnight incubation; summary of the method: as §1
[4] = tested on: Staphylococcus aureus; assay: Antibacterial activity against Staphylococcus aureus ATCC 25923 after overnight incubation; summary of the method: as §1

SMILES	MIC [1]	MIC [2]	MIC [3]	MIC [4]
CCCCCCCCC/C=C\CCCC(OC)C(=O)O (configuration not stated)	> 200 µg/mL	> 200 µg/mL	350 µM	350 µM
CCCCCCCCCC/C=C\CC[C@H](OC)C(=O)O	> 200 µg/mL	> 200 µg/mL	350 µM	350 µM
CCCCCCCCCCCCCCC(OC)C(=O)O (configuration not stated)	> 100 µg/mL	> 100 µg/mL	> 100 µg/mL	> 100 µg/mL

Reference: ChEMBL document CHEMBL1151330, “Facile total synthesis and antimicrobial activity of the marine fatty acids (Z)-2-methoxy-5-hexadecenoic acid and (Z)-2-methoxy-6-hexadecenoic acid” (1998)
